The results in this text go back to BindingDB's records for doi:10.1016/j.bmcl.2007.12.018 (Novartis Institute For Biomedical Research, 2008).

This assay concerns the target RAC-alpha serine/threonine-protein kinase (Homo sapiens, UniProt P31749). The assay is described as follows: Inhibition of phosphorylation of T308-PKB in human U87MG cells by ELISA. Put shortly:
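Cell capture ELISA for phospho-T308 PKB in U87MG cells; IC50 determined.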

RAC-alpha serine/threonine-protein kinase, sequence (P31749 whole entry): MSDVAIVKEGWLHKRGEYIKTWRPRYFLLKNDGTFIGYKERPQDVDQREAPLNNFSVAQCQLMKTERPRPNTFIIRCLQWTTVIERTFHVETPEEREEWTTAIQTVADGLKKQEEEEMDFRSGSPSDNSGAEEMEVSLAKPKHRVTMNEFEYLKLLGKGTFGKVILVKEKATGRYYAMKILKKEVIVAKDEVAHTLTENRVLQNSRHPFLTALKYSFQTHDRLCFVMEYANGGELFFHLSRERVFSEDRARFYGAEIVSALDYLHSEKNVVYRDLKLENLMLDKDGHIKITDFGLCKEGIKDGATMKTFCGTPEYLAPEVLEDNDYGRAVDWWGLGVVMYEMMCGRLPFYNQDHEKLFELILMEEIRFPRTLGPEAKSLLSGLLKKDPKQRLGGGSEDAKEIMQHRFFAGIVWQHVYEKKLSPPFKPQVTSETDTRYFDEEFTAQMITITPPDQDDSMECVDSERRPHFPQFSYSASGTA

Regarding `Cn1c(=O)n(-c2ccc(C(C)(C)C#N)cc2)c2c3cc(C#Cc4cccnc4)ccc3ncc21`, the IC50 amounted to 33 nM.

On to `Cc1nc2cnc3ccc(C#Cc4cccnc4)cc3c2n1-c1ccc(C(C)C#N)cc1` (centres undefined), for which the IC50 turned out to be 45 nM.

In turn, `Cc1nc2cnc3ccc(C#Cc4cccnc4)cc3c2n1-c1ccc(CC#N)cc1` registered an IC50 of 77 nM.

The compound `CCc1nc2cnc3ccc(C#Cc4cccnc4)cc3c2n1-c1ccc(CC#N)cc1` yielded a half-maximal inhibitory concentration (IC50) of 138 nM.
